Results collected from several papers.
Target: Serine/threonine-protein kinase MRCK alpha (CDC42BPA, Homo sapiens, UniProt Q5VT25)

| Compound | effect on | action | technique | tested at | endpoint | result |
| --- | --- | --- | --- | --- | --- | --- |
| N#CC1(c2ccccn2)CCN(Cc2cc(C(=O)N3CCCC3)c(=O)n3ccccc23)CC1 | cell-free assay | – | competition with immobilised ligand | 1 µM | remaining binding | 84% |
| COc1cc2ncnc(Nc3ccc(Oc4ccccc4)cc3C)c2cc1OC | enzyme activity | inhibitor | – | 1 µM | inhibition | 6% |
| Nc1ncnc2occ(-c3ccc(NC(=O)Nc4cc(C(F)(F)F)ccc4F)cc3)c12 | enzyme activity | inhibitor | – | 20 µM | remaining activity | 0.05% |
| O=C(Nc1cnn(-c2csc(C(=O)NC3COC3)c2)c1)Nc1ccccc1Cl | enzyme activity | inhibitor | – | 5 µM | remaining activity | 99.3% |
| CSc1cccnc1N1CCN(Cc2nc3ccccc3[nH]2)CC1 | cell-free assay | – | competition with immobilised ligand | 1 µM | remaining binding | 100% |
| Cc1ccc(C(=O)Nc2ccc(CN3CCN(C)CC3)c(C(F)(F)F)c2)cc1C#Cc1cnc2cccnn12 | enzyme activity | inhibitor | – | 23.5 nM | remaining activity | 99% |
| CS(=O)(=O)CCNCc1ccc(-c2ccc3ncnc(Nc4ccc(OCc5cccc(F)c5)c(Cl)c4)c3c2)o1 | cell-free assay | – | – | 0.5 µM | remaining signal | 88.2% |
| CCN(CC)CCNC(=O)c1c(C)[nH]c(/C=C2\C(=O)Nc3ccc(F)cc32)c1C | enzyme activity | inhibitor | – | 10 µM | inhibition | 10% |
| CC(C)(C)c1nc(-c2cccc(NS(=O)(=O)c3c(F)cccc3F)c2F)c(-c2ccnc(N)n2)s1 | enzyme activity | inhibitor | radiometric | 1 µM | remaining activity | 88% |
| Cc1ccc(Nc2nccc(N(C)c3ccc4c(C)n(C)nc4c3)n2)cc1S(N)(=O)=O | enzyme activity | inhibitor | – | 0.3 µM | inhibition | 9% |
| CC1=C(C#N)[C@@H](c2ccc3[nH]nc(C)c3c2)C(C#N)=C(c2ccc(Cl)cc2)N1 | cell-free assay | – | competition with immobilised ligand | 1 µM | remaining binding | 82.2% |
| CC(C)(O)[C@H]1CC[C@H](Nc2ccc3ncc(-c4cccc(C(F)(F)F)c4)n3n2)CC1 | enzyme activity | inhibitor | – | 1 µM | remaining activity | 95.8% |
| CCCOc1ccc(OC)c(F)c1C(=O)c1ccc(C(=O)N[C@@H]2CNC[C@H]2NC(=O)c2ccc3[nH]ncc3c2)cc1 | enzyme activity | inhibitor | – | 0.5 µM | remaining activity | 27% |
| CN(C)c1ncnc(-c2ccc3nc(Nc4cc(CN5CCN(C(=O)CC(F)(F)F)CC5)ccn4)[nH]c3c2)c1Cl | cell-free assay | – | competition with immobilised ligand | 1 µM | remaining binding | 100% |
| CN1CC(Oc2cnc(C#N)cc2-c2ccn3nc(NC(=O)C4CC4)cc3c2)C1 | enzyme activity | inhibitor | – | 1 µM | inhibition | -14% |
| c1ccc(N2CCN(Cc3nc4ccccc4[nH]3)CC2)nc1 | cell-free assay | – | competition with immobilised ligand | 1 µM | remaining binding | 100% |
| O=C(Nc1cnn(-c2csc(C(=O)NC3COC3)c2)c1)Nc1c(F)cccc1Cl | enzyme activity | inhibitor | – | 5 µM | remaining activity | 99% |
| Nc1cnc(N2CCc3cc(S(=O)(=O)Nc4c(F)cc(Cl)cc4F)cc(N4CCCC4=O)c32)nc1 | cell-free assay | – | competition with immobilised ligand | 1 µM | remaining binding | 100% |
| CCN(CC)c1ccc(C2=NNC(=O)CC2C)cc1[N+](=O)[O-] (centres unmarked) | enzyme activity | inhibitor | – | 10 µM | remaining activity | 78% |
| C[C@H](NC(=O)c1cnc2n1[C@](C)(Cc1ccc(C#N)cc1)C(=O)N2c1cc(Cl)c(F)c(Cl)c1)C(=O)NC1(c2ccccn2)CC1 | cell-free assay | – | competition with immobilised ligand | 1 µM | remaining binding | 100% |
| CNC(=O)c1cc(Oc2ccc(NC(=O)Nc3ccc(Cl)c(C(F)(F)F)c3)cc2)ccn1 | enzyme activity | inhibitor | – | 10 µM | inhibition | 2% |
| O=C1Nc2ccc(Cl)cc2C1=Cc1cc(Cl)c(O)c(Cl)c1 | cell-free assay | – | – | 0.5 µM | remaining signal | 96.1% |
| CC/C(=N\NC(=O)NCc1cccc(O)c1)c1ccc(O)c(C)c1O | enzyme activity | inhibitor | – | 0.1 µM | inhibition | 49.7% |
